Source: ChEMBL document CHEMBL4665627 (Eur J Med Chem, 2019)
Converted amounts (≈) assume the structure as drawn. The source made the active and inactive calls. The rule behind the calls is not given here.

Legend:
Staphylococcus aureus [1] = assay: Synergistic antibacterial activity against methicillin-resistant Staphylococcus aureus assessed as fractional inhibitory concentration index in presence of cefathiamidine by CLSI protocol based two fold serial dilution method; type: functional
In short: (§1)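 Checkerboard-type pairing, with each agent tested alone and combined by CLSI two-fold serial dilution. MICs are from three independent experiments. FIC index = (MIC of A combined/MIC of A alone) + (MIC of B combined/MIC of B alone). An index ≤1 is read as synergistic and 1–2 as additive.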

Candida tropicalis = assay: Antifungal activity against Candida tropicalis assessed as inhibition of fungal growth after 24 hrs by CLSI protocol based two fold serial dilution method; type: functional
In short: (§2)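 Two-fold serial broth dilution in 96-well plates following CLSI; MIC (mM) taken as the lowest concentration giving complete growth inhibition; MIC values from three independent experiments.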

Candida parapsilosis = assay: Antifungal activity against Candida parapsilosis ATCC 22019 assessed as inhibition of fungal growth after 24 hrs by CLSI protocol based two fold serial dilution method; type: functional; conditions: Lodderomyces parapsilosis; in short: as §2
DNA [2] = assay: Competitive binding affinity to Klebsiella pneumoniae DNA assessed as increase in DNA intercalation by measuring increase in absorbance at around 260 nm by UV spectroscopy; type: nucleic-acid assay
In short: (§3)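 Competitive binding with neutral red as spectral probe on K. pneumoniae DNA, monitored by UV-vis absorption spectroscopy.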

Klebsiella pneumoniae [3] = assay: Induction of membrane permeabilization in Klebsiella pneumoniae at 12 times MIC measured after 1 hr by propidium iodide staining based fluorescence assay; type: functional, organism-based
Klebsiella pneumoniae [4] = assay: Antibacterial activity against Klebsiella pneumoniae assessed as bacterial growth inhibition in presence of cefathiamidine by CLSI protocol based two fold serial dilution method; type: functional; in short: as §2
Escherichia coli [5] = assay: Antibacterial activity against Escherichia coli ATCC 25922 assessed as inhibition of bacterial growth after 24 hrs by CLSI protocol based two fold serial dilution method; type: functional; in short: as §2
Pseudomonas aeruginosa [6] = assay: Antibacterial activity against Pseudomonas aeruginosa ATCC 27853 assessed as inhibition of bacterial growth after 24 hrs by CLSI protocol based two fold serial dilution method; type: functional; in short: as §2
Pseudomonas aeruginosa [7] = assay: Antibacterial activity against Pseudomonas aeruginosa assessed as inhibition of bacterial growth after 24 hrs by CLSI protocol based two fold serial dilution method; type: functional; in short: as §2
Staphylococcus aureus [8] = assay: Antibacterial activity against Staphylococcus aureus assessed as inhibition of bacterial growth after 24 hrs by CLSI protocol based two fold serial dilution method; type: functional; in short: as §2
Klebsiella pneumoniae [9] = assay: Antibacterial activity against Klebsiella pneumoniae measured every 24 hrs after 10 passages by serial dilution method; type: functional, organism-based
Staphylococcus aureus [10] = assay: Antibacterial activity against Staphylococcus aureus assessed as bacterial growth inhibition in presence of cefathiamidine by CLSI protocol based two fold serial dilution method; type: functional; in short: as §2
Escherichia coli [11] = assay: Antibacterial activity against Escherichia coli assessed as inhibition of bacterial growth after 24 hrs by CLSI protocol based two fold serial dilution method; type: functional; in short: as §2
Acinetobacter baumannii = assay: Antibacterial activity against Acinetobacter baumannii assessed as inhibition of bacterial growth after 24 hrs by CLSI protocol based two fold serial dilution method; type: functional; in short: as §2
Klebsiella pneumoniae [12] = assay: Synergistic antibacterial activity against Klebsiella pneumoniae assessed as fractional inhibitory concentration index in presence of cefathiamidine by CLSI protocol based two fold serial dilution method; type: functional
Staphylococcus aureus [13] = assay: Antibacterial activity against Staphylococcus aureus ATCC 29213 assessed as inhibition of bacterial growth after 24 hrs by CLSI protocol based two fold serial dilution method; type: functional
Aspergillus fumigatus = assay: Antifungal activity against Aspergillus fumigatus assessed as inhibition of fungal growth after 24 hrs by CLSI protocol based two fold serial dilution method; type: functional; in short: as §2
DNA [14] = assay: Competitive binding affinity to Klebsiella pneumoniae DNA assessed as intercalating activity by measuring decrease in DNA-NR probe absorption spectra at wavelength of 530 nm by UV spectroscopy; type: nucleic-acid assay; in short: as §3
DNA [15] = assay: Binding affinity to Klebsiella pneumoniae DNA assessed as intercalating activity by measuring intrinsic binding constant by UV-Vis spectroscopy; type: nucleic-acid assay
In short: (§4)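 DNA isolated from K. pneumoniae held at fixed concentration while test compound is added in stepwise, proportional increments; UV-vis absorption spectra recorded, following the 260 nm DNA band.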

DNA [16] = assay: Binding affinity to Klebsiella pneumoniae DNA assessed as increase in absorption peak of DNA by UV-Vis spectroscopy; type: nucleic-acid assay; in short: as §4
Staphylococcus aureus [17] = assay: Antibacterial activity against methicillin-resistant Staphylococcus aureus assessed as bacterial growth inhibition in presence of cefathiamidine by CLSI protocol based two fold serial dilution method; type: functional; in short: as §1
DNA [18] = assay: Binding affinity to Klebsiella pneumoniae DNA assessed as red shift in absorption spectra by UV-Vis spectroscopy; type: nucleic-acid assay; in short: as §4
Staphylococcus aureus [19] = assay: Antibacterial activity against methicillin-resistant Staphylococcus aureus N315 assessed as inhibition of bacterial growth after 24 hrs by CLSI protocol based two fold serial dilution method; type: functional
Staphylococcus aureus [20] = assay: Antibacterial activity against Staphylococcus aureus ATCC 25923 assessed as inhibition of bacterial growth after 24 hrs by CLSI protocol based two fold serial dilution method; type: functional; in short: as §2
[21] = Cytotoxicity against mouse RAW264.7 cells assessed as cell viability at 128 ug/ml after 72 hrs by MTT assay relative to control; type: cell-based; conditions: at 128 µg/mL, read-out: Activity
In short: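 RAW 264.7 mouse macrophage cells exposed to test compound; viability by colorimetric MTT proliferation assay; standard deviation from three independent experiments.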

Klebsiella pneumoniae [22] = assay: Potentiation of cefathiamidine-induced antibacterial activity against Klebsiella pneumoniae assessed as fold reduction in cefathiamidine MIC by CLSI protocol based two fold serial dilution method; type: functional
Staphylococcus aureus [23] = assay: Additive antibacterial activity against Staphylococcus aureus assessed as fractional inhibitory concentration index in presence of cefathiamidine by CLSI protocol based two fold serial dilution method; type: functional
Candida albicans [24] = assay: Antifungal activity against Candida albicans assessed as inhibition of fungal growth after 24 hrs by CLSI protocol based two fold serial dilution method; type: functional; in short: as §2
Escherichia coli [25] = assay: Synergistic antibacterial activity against Escherichia coli assessed as fractional inhibitory concentration index in presence of cefathiamidine by CLSI protocol based two fold serial dilution method; type: functional
[26] = Inhibition of Saccharomyces cerevisiae CGMCC 2.145 chitin synthase using GlcNAc and UDP-GlcNAc as substrate incubated for 60 mins by microplate reader analysis
In short: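 Chitin synthase IC50 determined from concentration–inhibition curves.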

Klebsiella pneumoniae [27] = assay: Bactericidal activity against Klebsiella pneumoniae assessed as log reduction in viable bacteria at 4 times MIC incubated for 1 hr followed by plating on agar plate and measured after 24 hrs by time kill assay; type: functional
In short: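 Time-kill kinetics for K. pneumoniae at 4 × MIC.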

DNA [28] = assay: Binding affinity to Klebsiella pneumoniae DNA assessed as cleavage of DNA at 50 uM and pH 7.4 and 37 °C incubated for 6 hrs by gel electrophoresis analysis
Saccharomyces cerevisiae = assay: Inhibition of Saccharomyces cerevisiae CGMCC 2.145 chitin synthase at 300 ug/ml using GlcNAc and UDP-GlcNAc as substrate incubated for 60 mins by microplate reader analysis relative to control; conditions: dose 300.0 µg/ml
In short: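 Chitin synthase inhibition ratio measured at 300 µg/mL test compound, relative to untreated control.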

DNA gyrase = DNA gyrase (Escherichia coli, UniProt P0AES4+P0AES6); assay: Inhibition of Escherichia coli DNA gyrase holoenzyme assessed as reduction in pBR322 DNA supercoiling using pBR322 plasmid DNA as substrate incubated for 90 mins in presence of ATP by ethidium bromide staining based agarose gel electrophoresis analysis; type: protein-complex assay
Enterococcus faecalis = assay: Antibacterial activity against Enterococcus faecalis assessed as inhibition of bacterial growth after 24 hrs by CLSI protocol based two fold serial dilution method; type: functional; in short: as §2
Candida albicans [29] = assay: Antifungal activity against Candida albicans ATCC 90023 assessed as inhibition of fungal growth after 24 hrs by CLSI protocol based two fold serial dilution method; type: functional; in short: as §2
Escherichia coli [30] = assay: Antibacterial activity against Escherichia coli assessed as bacterial growth inhibition in presence of cefathiamidine by CLSI protocol based two fold serial dilution method; type: functional; in short: as §2
DNA [31] = assay: Competitive binding affinity to Klebsiella pneumoniae DNA assessed as increase in DNA-NR probe absorption intensity at wavelength of 460 nm by UV spectroscopy; type: nucleic-acid assay; in short: as §3
DNA [32] = assay: Binding affinity to Klebsiella pneumoniae DNA assessed as hyperchromic shift by UV-Vis spectroscopy; type: nucleic-acid assay; in short: as §4
Klebsiella pneumoniae [33] = assay: Antibacterial activity against Klebsiella pneumoniae assessed as inhibition of bacterial growth after 24 hrs by CLSI protocol based two fold serial dilution method; type: functional; in short: as §2

**Q.** Which “fractional inhibitory concentration index (FICI)” value (Staphylococcus aureus [1]) does the source give for `CCn1cc(-c2csc(N)n2)c(=O)c2cc(F)c(N3CCN(CC#N)CC3)cc21` here?
**A.** 0.61

**Q.** And the MIC (Candida tropicalis)?
**A.** 39 µM (≈ 16.1 µg/mL)

**Q.** What about the MIC (Candida parapsilosis) of the same molecule?
**A.** 19 µM (≈ 7.84 µg/mL)

**Q.** What about the Activity (DNA [2]) of the same molecule?
**A.** Active

**Q.** What about the Activity (Klebsiella pneumoniae [3]) of the same molecule?
**A.** Active

**Q.** What about the MIC (Klebsiella pneumoniae [4]) of the same molecule?
**A.** 1 µM

**Q.** And the MIC (Escherichia coli [5])?
**A.** 10 µM (≈ 4.12 µg/mL)

**Q.** What about the MIC (Pseudomonas aeruginosa [6]) of the same molecule?
**A.** 19 µM (≈ 7.84 µg/mL)

**Q.** What about the MIC (Pseudomonas aeruginosa [7]) of the same molecule?
**A.** 19 µM (≈ 7.84 µg/mL)

**Q.** And the MIC (Staphylococcus aureus [8])?
**A.** 10 µM (≈ 4.12 µg/mL)

**Q.** What about the Activity (Klebsiella pneumoniae [9]) of the same molecule?
**A.** Active

**Q.** And the MIC (Staphylococcus aureus [10])?
**A.** 10 µM

**Q.** What about the MIC (Escherichia coli [11]) of the same molecule?
**A.** 39 µM (≈ 16.1 µg/mL)

**Q.** And the MIC (Acinetobacter baumannii)?
**A.** 19 µM (≈ 7.84 µg/mL)

**Q.** What about the “fractional inhibitory concentration index (FICI)” value (Klebsiella pneumoniae [12]) of the same molecule?
**A.** 0.7

**Q.** And the MIC (Staphylococcus aureus [13])?
**A.** 10 µM (≈ 4.12 µg/mL)

**Q.** What about the MIC (Aspergillus fumigatus) of the same molecule?
**A.** 19 µM (≈ 7.84 µg/mL)

**Q.** What about the Activity (DNA [14]) of the same molecule?
**A.** Active

**Q.** What about the K (DNA [15]) of the same molecule?
**A.** 1.43 10^4L/mol

**Q.** And the Activity (DNA [16])?
**A.** Active

**Q.** And the MIC (Staphylococcus aureus [17])?
**A.** 2 µM

**Q.** And the Activity (DNA [18])?
**A.** Active

**Q.** What about the MIC (Staphylococcus aureus [19]) of the same molecule?
**A.** 19 µM (≈ 7.84 µg/mL)

**Q.** And the MIC (Staphylococcus aureus [20])?
**A.** 10 µM (≈ 4.12 µg/mL)

**Q.** What about the viability at 72 h, 128 ug/ml [21] of the same molecule?
**A.** 80.2%

**Q.** And the “fold change (FC)” value (Klebsiella pneumoniae [22])?
**A.** 2

**Q.** What about the “fractional inhibitory concentration index (FICI)” value (Staphylococcus aureus [23]) of the same molecule?
**A.** 1.12

**Q.** And the MIC (Candida albicans [24])?
**A.** 10 µM (≈ 4.12 µg/mL)

**Q.** What about the “fractional inhibitory concentration index (FICI)” value (Escherichia coli [25]) of the same molecule?
**A.** 0.73

**Q.** And the IC50 [26]?
**A.** 180 µM

**Q.** What about the Activity (Klebsiella pneumoniae [27]) of the same molecule?
**A.** >2.5 log10CFU/ml

**Q.** What about the Activity (DNA [28]) of the same molecule?
**A.** inactive

**Q.** What about the inhibition (Saccharomyces cerevisiae) of the same molecule?
**A.** 64.6%

**Q.** What about the IC50 (DNA gyrase) of the same molecule?
**A.** 16.7 µM

**Q.** And the MIC (Enterococcus faecalis)?
**A.** 19 µM (≈ 7.84 µg/mL)

**Q.** What about the MIC (Candida albicans [29]) of the same molecule?
**A.** 10 µM (≈ 4.12 µg/mL)

**Q.** And the MIC (Escherichia coli [30])?
**A.** 10 µM

**Q.** What about the Activity (DNA [31]) of the same molecule?
**A.** Active

**Q.** And the Activity (DNA [32])?
**A.** Active

**Q.** And the MIC (Klebsiella pneumoniae [33])?
**A.** 5 µM (≈ 2.06 µg/mL)
